TRPML3 ag – human mucolipin-3 channel agonism. activation, % at 3 µM. HEK293 TRPML3-YFP, Fluo-8 calcium fluorescence; 100% = the carbachol control signal. actives 0.29% (n = 220,000). Q8TDD5;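 active = activation above its plate's cutoff, the mean activation of the plate's test wells plus 3 SD, cut at about 12% in these data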
Target sequence (Q8TDD5 whole entry, looked up): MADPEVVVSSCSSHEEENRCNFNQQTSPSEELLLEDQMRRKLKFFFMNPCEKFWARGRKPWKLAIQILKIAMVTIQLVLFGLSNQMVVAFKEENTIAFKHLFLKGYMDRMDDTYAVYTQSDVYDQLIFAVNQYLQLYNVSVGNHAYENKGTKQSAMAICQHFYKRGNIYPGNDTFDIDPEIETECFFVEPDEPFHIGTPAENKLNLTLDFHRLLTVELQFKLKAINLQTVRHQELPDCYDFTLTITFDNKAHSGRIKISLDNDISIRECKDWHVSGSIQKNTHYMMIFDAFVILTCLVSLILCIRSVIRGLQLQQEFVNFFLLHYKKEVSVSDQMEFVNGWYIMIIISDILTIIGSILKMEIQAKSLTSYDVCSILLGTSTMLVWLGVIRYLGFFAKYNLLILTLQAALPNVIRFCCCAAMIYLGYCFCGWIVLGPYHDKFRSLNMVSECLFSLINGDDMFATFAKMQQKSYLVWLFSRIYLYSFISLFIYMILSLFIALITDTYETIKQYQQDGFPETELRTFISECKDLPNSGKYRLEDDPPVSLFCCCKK
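Test system – HEK293 line with stable expression of human TRPML3-YFP channel · Control set – carbachol 87 µM final as high control (100%), DMSO as low control (0%) · Signal – Fluo-8 calcium dye fluorescence, ex 470-495, em 515-575 nm · Incubation – 1-h 37 °C dye load, 5-s basal, 120-s post-compound reads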
CHO-K1 Ca antag – M1 antagonist counterscreen hit in parental CHO-K1 cells | ATP-induced calcium, Fluo-8 fluorescence | actives 0.6% (n = 360,000) | inhibition, % at 3 µM | AID 602250;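 active = inhibition above a per-plate cutoff, the plate's mean sample inhibition plus 3 SD, cut at about 24% in these data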
zfTRPN1 agonist – agonists of zebrafish TRPN1 channel; activation, % at 3 µM; HEK293 zebrafish TRPN1-YFP, Fluo-8 calcium fluorescence; 100% = response to 87 µM carbachol; AID 1424; actives 0.18% (n = 220,000);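 active = activation above its plate's cutoff, the mean activation of test wells on that plate plus 3 SD, cut at about 19% in these data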
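Material: zebrafish TRPN1-YFP in HEK293 cells. Doses: one dose of 3 µM, 0.3% DMSO. Incubation: dye 1 h 37 °C plus 30 min RT. Measured by: intracellular calcium fluorescence with Fluo-8.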
M1 ag parental – M1 agonist counterscreen hit in parental CHO-K1 cells; actives 0.48% (n = 360,000); activation, % at 3 µM; Fluo-8 calcium fluorescence; scaled to maximal ATP response, vehicle zero; AID 602248; in the data active = activation above about 15%;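 note: untransfected CHO-K1 host cells lacking M1 receptor as counterscreen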
M1 PAM parental – nonselective activator or artifact in parental CHO-K1 calcium assay. actives 0.02% (n = 360,000). ATP EC20, Fluo-8 calcium fluorescence; 0% at ATP EC20, 100% at ATP max. activation, % at 3 µM;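 active = activation above the run cutoff, the mean activation of all test compounds plus 3 SD, cut at about 40% in these data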;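 note: peak over basal fluorescence ratio in a 140 s read after ATP addition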
Numbers stand for hits; n = inactive; x = not tested or not shown. In the library only some 1.2% were active in any assay of this set; here they are far more common.

SMILES | TRPML3 ag | CHO-K1 Ca antag | zfTRPN1 agonist | M1 ag parental | M1 PAM parental
O=C1CCCN1c1ccc([N+](=O)[O-])cc1 | x | 29 | x | n | n
COc1ccc(NC2CCCN(C(=O)CCn3cccn3)C2)cc1 (centres undefined) | x | n | x | n | n
COC(=O)c1ccc(NC(=S)NCc2ccco2)cc1 | n | 30 | n | n | n
CCOC(=O)CN1C(=N)N(c2nc(NC(C)C)nc(OC)n2)CC1=O | n | n | n | n | n
CN1CCN(S(=O)(=O)c2ccc3ccccc3c2)CC1 | n | n | n | n | n
COc1ccc(OCC(=O)Nc2ccccc2C(=O)N2CCOCC2)cc1 | n | n | n | 17 | n
O=C(CSc1ccc(Cl)cc1)NC1CCCC1 | n | n | n | n | n
CCOc1ccc(/C=C2\CCCc3c2nc2ccccc2c3C(=O)O)cc1OC | x | n | x | 45.4 | n
Cc1ccc(S(=O)(=O)Nc2ccc(NC(=O)c3c(F)c(F)c(F)c(F)c3F)cc2)cc1 | n | n | 27 | n | n
O=C(Nc1cccc(C(=O)Nc2cccc(Br)c2)c1)c1ccccc1 | x | 25 | x | n | n
CCNC(=S)Nc1cccc(S(=O)(=O)Nc2ccccc2OC)c1 | n | n | n | n | n
Cc1cc2nc(-c3ccc(F)cc3)c(CC(C)(C)C)n2c(C)c1Br | x | n | x | n | n
CN1C(=O)N(C)C2(c3ccccc3)NC(=O)NC12c1ccccc1 (centres undefined) | n | 29 | n | n | n
COc1ccc(C2=NOC(C(=O)Nc3ccc4c(c3)OCO4)C2)cc1OC (centres undefined) | n | n | n | n | n
CCOc1ccc(Cl)cc1-c1cc(C(=O)NCc2cc(C(F)(F)F)cc(C(F)(F)F)c2)[nH]n1 | x | n | x | n | n
CC(=O)N1c2ccc(S(=O)(=O)N3CCC(C(=O)Nc4cccc(C(F)(F)F)c4)CC3)cc2CC1C (centres undefined) | x | 32 | x | n | n
CCc1nc2c(OCCc3cccc(OC)c3)cccn2c1N(C=O)Cc1ccc(OC)cc1 | x | n | x | n | n
CC(C)Oc1cccc(C(=O)Nc2nnc([C@@H]3C[C@H](O)[C@@H](CO)O3)s2)c1 | x | n | x | n | n
Cc1ccc(S(=O)(=O)N2CCN(C(=O)COC(=O)c3ccc(O)cc3)CC2)c(C)c1 | x | 27 | x | n | n
CCCCn1c(=O)[nH]c2nc3cc(N)ccc3nc2c1=O | 29.5 | n | 41.6 | 24.4 | n
COc1ccccc1C(=O)NCC(=O)OC(C)C(=O)NC1CCCCC1C (centres undefined) | x | n | x | n | n
Cc1nnc(NC(=O)c2ccc3ccccc3n2)s1 | n | n | n | 20 | n
COc1ccc(Cl)cc1S(=O)(=O)n1nnc2ccccc21 | n | 28.0 | n | n | n
N/C(=N\OC(=O)CC1CCCCC1)c1ccncc1 | n | n | n | 16.9 | n
Cc1ccc(S(=O)(=O)N2CCOCC2)cc1NC(=O)COC(=O)CCOc1ccc(C(C)(C)C)cc1 | x | n | x | 16 | n
SMILES | TRPML3 ag | CHO-K1 Ca antag | zfTRPN1 agonist | M1 ag parental | M1 PAM parental
O=C1CCCN1CCCNc1nc(NCc2ccccc2)nc2ccsc12 | x | 84 | x | 86 | n
CCOC(=O)N1CCC(N2Cc3cccc(C(=O)NC(C)c4ccc5c(c4)OCCO5)c3C2=O)CC1 (centres undefined) | n | 41.6 | n | n | n
O=C(Nc1cccc(C(F)(F)F)c1)C1CCN(S(=O)(=O)c2ccc(N3CCCC3=O)cc2)CC1 | x | n | x | 16 | n
COc1ncc(-c2ccc(N3C(c4ccc([N+](=O)[O-])cc4)=Cc4ccccc4C3CC(C)=O)cc2)cn1 (centres undefined) | x | n | x | n | n
CC(C)CN1CCN(Cc2cc3ccccc3[nH]2)CC1CCO (centres undefined) | x | n | x | n | n
COc1ccccc1OCC(=O)OCC(=O)NCCN1C(=O)CSC1=O | n | n | n | n | n
COC(=O)CCCC[C@@H]1O[C@H](CCc2ccccc2)Cc2[nH]c(=S)[nH]c(=O)c21 | x | n | x | n | n
Cc1ccc(Nc2nc(N)nc(CN3CCN(c4ccccc4F)CC3)n2)cc1 | n | n | n | n | n
Cc1ccc(N(CC(=O)N2CC(=O)Nc3ccccc32)S(=O)(=O)c2ccc3c(c2)OCCO3)cc1 | n | 29 | n | n | n
CCNC(=S)Nc1ccc(Cl)cc1 | n | n | n | n | n
C=CCNc1nc(NCCCN2CCCC2=O)c2sc(-c3ccccc3)cc2n1 | x | n | x | n | n
